The nature of series [1]: Total clearance in Sprague-Dawley rat at 1 mg/kg, iv. Format: ADME, organism-based. As to conditions: in vivo. An outline of the steps:
(§1)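 Single intravenous dose of 1 mg/kg, with a parallel oral arm at 10 mg/kg, given to two male animals per species: C57BL/6J mice and Sprague Dawley rats. Total body clearance was derived from the plasma concentration–time profile of the compound.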

Series [2] in a line: Metabolic stability in human liver S9 fraction after 1 hr. Format: ADME, subcellular. The note with it: read-out: Stability.
In series [3] the target is T1, Acyl-CoA desaturase 1 (Mus musculus, UniProt P13516).
T1 sequence (P13516 whole entry): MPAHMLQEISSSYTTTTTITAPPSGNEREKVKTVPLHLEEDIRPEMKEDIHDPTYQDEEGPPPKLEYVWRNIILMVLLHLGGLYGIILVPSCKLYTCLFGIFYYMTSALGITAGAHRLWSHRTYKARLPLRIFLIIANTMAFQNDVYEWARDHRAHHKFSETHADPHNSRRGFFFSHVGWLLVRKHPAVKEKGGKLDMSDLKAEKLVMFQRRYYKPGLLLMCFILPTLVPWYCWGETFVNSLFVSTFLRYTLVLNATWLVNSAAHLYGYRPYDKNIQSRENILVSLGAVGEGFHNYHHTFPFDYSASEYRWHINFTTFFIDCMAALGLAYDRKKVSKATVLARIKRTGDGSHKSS
The series is described as follows: Inhibition of mouse liver microsome SCD assessed as reduction in [3H]H2O production using stearoyl [9,10-3H]CoA as substrate in presence of NADH incubated for 30 mins by scintillation counting method. The class given is microsomes. The essentials: (§2)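 Desaturation of [9,10-3H]stearoyl-CoA measured as released [3H]H2O. Water was separated from charcoal-adsorbed substrate by filtration and counted by scintillation. Remaining activity = (compound − background)/(control − background). DMSO wells served as control and pre-stopped wells as background. IC50 was interpolated from the two points bracketing 50%.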
(Microsomes from liver hold many membrane-bound enzymes, among them those of drug oxidation.)

The test system of series [4] is Mus musculus. The series is described as follows: Antiobesity activity in high fat diet fed C57BL/6J mouse assessed as reduction in diet-induced body weight gain at 10 mg/kg, po administered as diet mixture for 43 days relative to control. Format: functional. Details: scale not given: the % may be the effect or the level left. An outline of the steps:
(§3)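 C57BL/6J mice, individually housed, fed HFD for one month, then given HFD admixed with drug (0.0040% for 3 mg/kg/day, 0.0133% for 10 mg/kg/day) for 43 days, from 10 to 16 weeks of age. Chow-fed normal group as control. Body weight measured every 3–4 days. Mean ± SD, n=5–8. Dunnett's test versus HFD control.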

Series [5] in a line: Apparent terminal half life in Sprague-Dawley rat at 10 mg/kg, po. As to conditions: in vivo, read-out: betat1/2(app) (converted). The class given is ADME, organism-based. The essentials:
(§4)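 Two male Sprague-Dawley rats per route, 10 mg/kg po and 1 mg/kg iv. Cmax, tmax, terminal-phase half-life and AUC0-inf were taken from plasma concentration–time curves. Bioavailability was derived from the po and iv data.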

A short description of series [6]: AUC in Sprague-Dawley rat at 100 mg/kg, po. Format: ADME, organism-based. As to conditions: in vivo. An outline of the steps: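 Male 6-week-old SD rats, 5 per group, dosed orally once daily for 2 weeks as a suspension in 0.5% methylcellulose aqueous solution. Plasma drug levels taken 24 h after dosing on days 1, 5 and 10. Exposure figure is from this 2-week repeat-dose toxicity study.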

The next series addresses Cytochrome P450 2C19 (Homo sapiens, UniProt P33261). As to the kind of experiment: Inhibition of CYP2C19 (unknown origin). The class given is ADME.
Series [7] relates to Rattus norvegicus. The series is described as follows: Ex vivo inhibition of SCD1 in high sucrose diet Sprague-Dawley rat epididymal adipose tissue treated orally for 6 hrs followed by incubation with [14C]stearoyl-CoA substrate for 10 mins by TLC assay. The note with it: po. The class given is organism-based. An outline of the steps: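 Sprague-Dawley rats on a high sucrose diet, given oral 1 or 10 mg/kg. Liver, epididymal adipose and eyelid were taken 6 h later and homogenized. S9 SCD activity was measured by [14C]stearoyl-CoA conversion to oleate and quantified by AgNO3 TLC imaging. Result is % remaining activity versus control, mean ± SD, n=3.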

In series [8] the test system is Mus musculus. As to the kind of experiment: Ex vivo inhibition of SCD1 in C57BL/6J mouse liver assessed as residual activity at 1 mg/kg, po treated for 6 hrs followed by incubation with [14C]stearoyl-CoA substrate for 10 mins by TLC assay relative to control. The class given is functional. An outline of the steps:
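Male 6-week-old C57BL/6J mice dosed orally as a suspension in 0.5% methylcellulose. Liver or eyelid was taken 6 or 24 h later and homogenized in 100 mM Tris-HCl pH 7.4 with 0.25 M sucrose. S9 was obtained at 10,000 × g, 4 °C. S9 was incubated with [14C]stearoyl-CoA, NADH, MgCl2 and cytochrome b5 at room temperature, 10 min for liver and 30 min for eyelid. Lipids were saponified and run on AgNO3 TLC to quantify stearate and oleate. Result is % of vehicle control.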

Series [9] deals with Rattus norvegicus. The series is described as follows: Toxicity in Sprague-Dawley rat assessed as loss of fur at 1000 mg/kg, po once daily for 2 weeks measured from day 9 of administeration. The class given is organism-based. The note with it: in vivo, 336 h. An outline of the steps: (§5)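 Male Sprague Dawley rats, 6 weeks old (5 per group), were dosed orally once daily for 2 weeks at 100 or 1000 mg/kg as a suspension in 0.5% methylcellulose; controls received vehicle. Readouts: clinical observations, body weight, food consumption, ophthalmoscopy in week 2, and terminal necropsy, hematology, clinical chemistry, organ weights and histopathology. Plasma levels were measured 24 h post-dose on days 1, 5 and 10.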

Series [10] relates to Mus musculus. The series is described as follows: Antiobesity activity in high fat diet fed C57BL/6J mouse assessed as reduction in diet-induced body weight gain administered orally as diet mixture for 43 days. The class given is functional, organism-based. The essentials:
as §3

Series [11] is described as follows: Cmax in Sprague-Dawley rat at 10 mg/kg, po. Format: ADME, organism-based. Details: dose 10 mg/kg, route oral. As to conditions: in vivo. The essentials: as §4
Series [12] is described as follows: Toxicity in Sprague-Dawley rat administered orally once daily for 2 weeks. The class given is organism-based. As to conditions: in vivo, po. An outline of the steps:
as §5

Series [13] in a line: Apparent terminal half life in C57BL/6J mouse at 10 mg/kg, po. The note with it: in vivo, read-out: betat1/2(app) (converted). Format: ADME, organism-based. An outline of the steps: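 Two male C57BL/6J mice per route, 10 mg/kg po and 1 mg/kg iv. Plasma concentration–time profiles gave Cmax, tmax, terminal half-life and AUC0-inf. Bioavailability was derived from the po and iv data.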

The target of series [14] is T2, Acyl-CoA desaturase 1 (Rattus norvegicus, UniProt P07308).
T2 sequence (P07308 whole entry): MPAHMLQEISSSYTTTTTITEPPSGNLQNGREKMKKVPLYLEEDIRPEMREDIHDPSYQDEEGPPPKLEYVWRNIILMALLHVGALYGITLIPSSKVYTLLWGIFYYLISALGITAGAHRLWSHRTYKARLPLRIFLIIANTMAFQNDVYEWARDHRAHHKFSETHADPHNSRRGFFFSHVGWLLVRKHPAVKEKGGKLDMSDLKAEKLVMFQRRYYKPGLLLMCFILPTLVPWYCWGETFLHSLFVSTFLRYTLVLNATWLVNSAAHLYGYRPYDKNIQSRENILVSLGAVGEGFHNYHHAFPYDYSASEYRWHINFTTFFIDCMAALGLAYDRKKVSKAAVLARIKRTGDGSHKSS
As to the kind of experiment: Inhibition of rat liver microsome SCD assessed as reduction in [3H]H2O production using stearoyl [9,10-3H]CoA as substrate in presence of NADH incubated for 30 mins by scintillation counting method. The class given is microsomes. An outline of the steps:
as §2

Series [15] is described as follows: Metabolic stability in mouse liver S9 fraction after 1 hr. The class given is ADME, subcellular. As to conditions: read-out: Stability.
Series [16] in a line: Total clearance in C57BL/6J mouse at 1 mg/kg, iv. The class given is ADME, organism-based. As to conditions: in vivo. The essentials: as §1
The nature of series [17]: AUC (0 to infinity) in C57BL/6J mouse at 10 mg/kg, po. The class given is ADME, organism-based. Details: dose 10 mg/kg, time infinity, route oral. The note with it: in vivo.

The structures appear in SMILES notation.

A word on the clearance: it is the rate of elimination divided by the concentration. In general, IC50 refers to the concentration at which inhibition is half-maximal. By AUC is commonly meant the area under the concentration-time curve, a measure of exposure. As usually defined, the Cmax is the maximum level reached in the sampled fluid or tissue. As usually defined, the NOAEL is the highest tested level that showed no adverse finding. A word on the AUC(0-inf): it is total exposure, with the tail of the curve extrapolated.

Cytochrome P450 2C19, sequence (P33261 whole entry): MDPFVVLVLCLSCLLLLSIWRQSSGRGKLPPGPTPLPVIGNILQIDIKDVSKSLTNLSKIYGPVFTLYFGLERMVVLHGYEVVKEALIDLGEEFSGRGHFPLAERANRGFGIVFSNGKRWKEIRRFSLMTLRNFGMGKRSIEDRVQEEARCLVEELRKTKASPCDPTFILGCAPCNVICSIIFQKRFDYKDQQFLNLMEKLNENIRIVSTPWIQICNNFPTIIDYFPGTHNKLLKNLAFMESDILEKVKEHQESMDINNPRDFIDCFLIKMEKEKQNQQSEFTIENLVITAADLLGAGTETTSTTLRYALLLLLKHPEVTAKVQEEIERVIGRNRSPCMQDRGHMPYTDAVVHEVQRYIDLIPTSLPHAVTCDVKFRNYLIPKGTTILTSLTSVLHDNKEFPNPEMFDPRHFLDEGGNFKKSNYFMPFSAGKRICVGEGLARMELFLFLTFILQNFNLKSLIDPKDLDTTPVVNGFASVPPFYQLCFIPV

In the case of `CCCCc1ccccc1NCc1ccc(C(=O)Nc2nc(CC(=O)O)cs2)s1`, the figures for the clearance in series [1] and in [16] were 3.5 mL/min/kg and 10.2 mL/min/kg, respectively. Further, the remaining at 1 h in series [2] was found to be 91%; in series [15], 90%. The values for the concentration for half-maximal inhibition (IC50) on Acyl-CoA desaturase 1 [3], at Cytochrome P450 2C19 and on Acyl-CoA desaturase 1 [14] were 5.4 nM, greater than 50000 nM and 6.5 nM, respectively. Also, the Activity with Mus musculus [4] is 6%; in the series with Mus musculus [8], 13%; in the series with Rattus norvegicus [9], “Toxic”; in the series with Mus musculus [10], “Dose-dependent effect”. Also, the figures for the half-life in [5] and in series [13] were 4.7 h and 5.2 h, respectively. The AUC in series [6] was 179 µM·h. For the same molecule, the “inhibition (INH)” value in the series with Rattus norvegicus [7] is “Dose-dependent effect”. The same molecule came in with a Cmax in series [11] of 8 µM. Moreover, in [12], the NOAEL at 336 h was found to be 100 mg/kg. In addition, the AUC(0-inf) in series [17] was found to be 10.2 µM·h.

(Values after ChEMBL document CHEMBL4265954, “Discovery of potent liver-selective stearoyl-CoA desaturase-1 (SCD1) inhibitors, thiazole-4-acetic acid derivatives, for the treatment of diabetes, hepatic steatosis, and obesity” (Eur J Med Chem, 2018).)
